Apaf1 inhib = inhibitors of human Apaf-1 apoptosome, primary screen, biochemical, DEVD-Rh110 fluorescence, uHTS; Apoptotic protease-activating factor 1 (Homo sapiens), O14727; reconstituted apoptosome caspase-3 activity; inhibition, % at 20 µM; hit rate 0.71% among 330,000; AID 489030, 2010; active = inhibition of at least 40% at 20 µM;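 note: plate controls were DMSO wells for no effect and DEVD-CHO caspase inhibitor wells for full effect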
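Material: biochemical Apaf-1 apoptosome reconstitution. Medium: Hepes buffer, pH 7.5. Also added: cytochrome c activation, bis-DEVD rhodamine 110 substrate. Timing: 30 min compound preincubation, 50 min activation, room temperature. Measured by: rhodamine 110 fluorescence at Ex 480/Em 540 nm.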
UCH37 inh = inhibitors of human UCH37 deubiquitinase, primary screen, biochemical, Ub-AMC cleavage, fluorescence. inhibition, % (test concentration not listed). purified proteasome/UCH37. AID 588478, 2011. hit rate 0.33% among 330,000;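 active = mean inhibition over replicate wells above about 20%, limit read from the data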;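 note: 0% = compound-free wells with enzyme and 100% = wells lacking proteasome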
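system = Proteasome-associated human UCH37 deubiquitinase | amount = 0.15 nM proteasome as dispensed | medium = pH 7.4 Tris-HCl (50 mM) with ovalbumin, ATP-MgCl2, DTT | incubation = 30 min preincubation with enzyme, 25 min cleavage at room temperature | detection = AMC fluorescence 355/460 nm | read-out basis = percent inhibition | controls = no-proteasome and no-compound wells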
UBC13 polyUb = UBC13 polyubiquitin chain formation inhibitors, primary screen, biochemical, TR-FRET, uHTS; Ubiquitin-conjugating enzyme E2 N (Homo sapiens), P61088; inhibition, % at 20 µM; hit rate 0.47% among 330,000; in the data active = inhibition above about 45%, passing the limit was not always enough; inconclusive = no clear call, values can overlap the other calls
PREPL inhibitor = PREPL enzyme inhibitors, primary screen, biochemical, fluorescence polarization. inhibition, % at 5.96 µM. hit rate 0.68% among 320,000. AID 2751, 2010. Prolyl endopeptidase-like (Homo sapiens), Q4J6C6. recombinant PREPL, fluorescence polarization activity-based probe; in the data active = inhibition above about 43%;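 note: 0% = enzyme with DMSO and 100% = wells lacking enzyme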
Casp3 counter = CASP3 inhibitor validation, counterassay for project on UBE2N polyubiquitination blockers, biochemical, one dose; hit rate 4% among 1,400; shares compounds with UBC13 polyUb; Recombinant caspase-3, Caspase-Glo 3/7 luminescence, 60 min; inhibition, % at 20 µM;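 active = mean inhibition across replicates above about 26%, limit read from the data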;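 note: plate controls were DMSO with caspase-3 for no effect and DMSO wells lacking enzyme for full effect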
UBC13 confirm = UBC13 polyubiquitination inhibitors, single-point retest, confirmation, biochemical, TR-FRET, single concentration; shares compounds with UBC13 polyUb; inhibition, % at 10 µM; hit rate 68% among 1,400; AID 488859, 2010; in the data active = inhibition above about 45%; inconclusive = no clear call, values can overlap the other calls
* marks the source's active call; other numbers are inactive results; ? = inconclusive; nt = not tested or not shown. Compounds with a hit are over-represented: about 1.5% of the library has one in this group of screens.

SMILES	Apaf1 inhib	UCH37 inh	UBC13 polyUb	PREPL inhibitor	Casp3 counter	UBC13 confirm
N#CC1=C(N)NC(SCc2ccc(F)cc2)=C(C#N)C12CCCCC2	15	6	-5	7	nt	nt
CC(C)=CCC/C(C)=C/Cc1c(O)ccc(C(=O)/C=C/c2ccc(O)cc2)c1O	-2	nt	1	-4	nt	nt
COc1ccccc1NS(=O)(=O)c1cccc(C(=O)NNC(=O)c2ccc(O)c(Cl)c2)c1	-7	2	0	0	nt	nt
C#CCOCCOCCOCCNc1nc(N2CCN(C(=O)Cn3cc(CCCCN)nn3)CC2)nc(N2CCN(C(=O)[C@H]([C@@H](C)CC)n3cc(CCCCN)nn3)CC2)n1	23	1	39	6	nt	nt
Oc1c(Br)cc(Br)cc1/C=N/c1nccs1	8	nt	-6	3	nt	nt
COc1ccc(-c2cc(-c3cccs3)nc(OC)c2C#N)cc1OC	-2	-435	50*	2	-2	44
CC(=O)Nc1ccc(C(=O)NN=Cc2cc(Br)cc(Br)c2O)cc1	nt	-4	nt	nt	nt	nt
Cc1cc(C)n(Cc2cccc(C(=O)NN=Cc3ccncc3)c2)n1	nt	-1	nt	nt	nt	nt
Cc1ccc2[nH]c(=O)c(NC(N)=S)nc2c1	-3	9	71*	17	-2	85*
Cc1ccccc1-n1c(SCC(=O)NN=C/C=C/c2ccccc2[N+](=O)[O-])nc2ccccc2c1=O	nt	8	nt	nt	nt	nt
CCOc1ccc(NC(=O)Cn2c(=O)n(CCCC(=O)NC3CCN(Cc4ccccc4)CC3)c(=O)c3ccccc32)cc1	13	3	92*	10	-1	97*
Cc1cc(C(=O)NN=Cc2cccs2)no1	nt	10	nt	nt	nt	nt
CCOc1ccc(-c2nc(S(=O)(=O)c3ccccc3)c(NC)o2)cc1	-8	-42	47*	5	0	33
C#CCOCCOCCOCCNc1nc(N2CCOCC2)nc(N2CCN(C(=O)CCCCCCCCCCNC(=O)[C@@H]([C@H](C)CC)n3cc(CCCCCN)nn3)CC2)n1	20	4	70*	15	2	64*
COc1ccc(C=NNC(=O)c2cccc(Br)c2)cc1Cn1cc(Cl)cn1	nt	3	nt	nt	nt	nt
CN1CCN(c2ccc(NC(=O)c3ccc4ccccc4c3)cc2)CC1	14	nt	7	23	nt	nt
C#CCNC(=O)C1=C[C@H](c2cn(C(C)=O)c3ccccc23)C[C@H](OCc2ccc(CO)cc2)O1	6	0	63*	13	-2	46*
CCOC(=O)C1=C(COC(=O)c2ncc(Cl)c(Cl)c2Cl)NC(=O)NC1C (stereo not drawn)	13	1	76*	-28	-2	87*
O=C(Nc1cccc(C2=NCCN2)c1)Nc1cccc(C2=NCCN2)c1	34	1	97*	5	-4	104*
CCN(CC(=O)Nc1c(F)cccc1F)C(=O)CCOc1ccccc1	3	0	55*	8	2	-4
N#C/C(=N\Nc1ccc([N+](=O)[O-])cc1)C(N)=S	6	nt	-364	8	nt	nt
CCc1nnc(NC(=O)c2ccc(S(=O)(=O)N3CCCC3)cc2)s1	-1	4	1	4	nt	nt
COc1ccc(-n2c(CN3CCN(C)CC3)nc3ccc([N+](=O)[O-])cc3c2=O)c(OC)c1	4	0	-8	25	nt	nt
COC(=O)c1c(NC(=S)NN2CCN(C)CC2)sc2c1CCC(C)C2 (stereo not drawn)	36	7	62*	10	4	91*
Cc1cccc(/C=C2/Sc3ccc(C(=O)NCCN4CCCC4)cc3NC2=O)c1	33	7	60*	18	3	94*
SMILES	Apaf1 inhib	UCH37 inh	UBC13 polyUb	PREPL inhibitor	Casp3 counter	UBC13 confirm
CC(=NNc1ccc(C#N)cc1[N+](=O)[O-])c1ccc(O)cc1	nt	3	nt	nt	nt	nt
NC(=O)NC(CC(=O)NNC(=O)c1ccccn1)c1ccccc1Cl (stereo not drawn)	-7	-3	80*	4	8	82*
O=C(Cc1ccc(O)cc1)NN=Cc1cccnc1	nt	2	nt	nt	nt	nt
Cc1ccc(C(=O)NN=Cc2cccs2)cn1	nt	2	nt	nt	nt	nt
CC1CN(S(=O)(=O)c2cc(C(=O)NCCC3=CCCCC3)ccc2Cl)CC(C)O1 (stereo not drawn)	20	5	0	8	nt	nt
CCN(Cc1ccccc1)C(=O)c1nn(-c2ccc(OC)cc2)c(=O)c2c1c1ccccc1n2C	6	-9	45*	1	-2	?
COc1ccc(C(=O)Nn2c(SCC(=O)c3ccc(Cl)cc3)nc3ccccc3c2=O)cc1	3	2	50*	2	0	56*
NC(=S)N=Nc1c(O)n(CCCl)c2ccc(Cl)cc12	3	3	68*	11	-3	90*
CCC(Cc1ccccc1)=NNC(=O)CNC(=O)c1ccc(Cl)cc1Cl	nt	0	nt	nt	nt	nt
CCn1c(=O)cc(C(F)(F)F)[nH]c1=S	-10	8	55*	-3	-1	?
CCCC[C@@H](CNC)NC[C@H](NCCCCC1CCCCC1)C(C)C	2	1	66*	27	-3	45*
NC(=S)Nc1nc2ccccc2[nH]c1=O	-9	9	60*	11	-5	64*
CCN1CCc2c(C#N)c(N3CCCCC3)nc(NCc3ccccc3)c2C1	39	-19	28	37	nt	nt
CN1CCC(N(C)C(=O)/C=C/c2cn(-c3ccccc3)nc2-c2cccs2)CC1	38	-85	46*	-29	0	44
CN1CCN(C(=O)CCN2C(=O)/C(=C\c3ccccc3F)SC2=S)CC1	6	4	2	5	nt	nt
CCCCCCCCO	-3	3	6	8	nt	nt
Cc1nc2ccccc2c(=O)n1NC(=O)/C=C/c1ccc(Br)cc1	6	-2	60*	-28	7	53*
COc1ccc(NC(=O)c2cccnc2)cc1	-10	0	-7	2	nt	nt
O=C(O)c1cccc(S(=O)(=O)Nc2ccc([N+](=O)[O-])cc2O)c1	-12	9	-11	4	nt	nt

Screening data from PubChem BioAssay.
